Assay outcomes deposited in PubChem BioAssay by several laboratories.
p97 inhibitor = blocks human p97 ATPase activity; hit rate 0.42% among 220,000; inhibition, % at 8 µM; AID 1481; recombinant p97 ATPase, Kinase-Glo ATP luminescence, 3 h; P55072; in the data active means inhibition above about 15%;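 further: 0% = DMSO vehicle and 100% = wells lacking enzyme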
RBBP9 inhibitor = inhibitors of human serine hydrolase RBBP9 | O75884 | recombinant RBBP9, FP-Rh probe fluorescence polarization | inhibition, % at 7.94 µM | hit rate 0.2% among 220,000 | AID 1515;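 active means inhibition above the campaign mean of all tested compounds plus 3 SD, cut at about 14% in these data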;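 further: plate controls were DMSO wells with RBBP9 for no effect and wells lacking RBBP9 protein for full effect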
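Test system: recombinant human RBBP9; Timing: 30 min then 45 min, 25 °C; Detection: fluorescence polarization; Control set: RBBP9 with DMSO as uninhibited control, no-protein wells as full inhibition; Compound dosing: one concentration, 7.94 µM nominal, 0.794% DMSO; Probe or stimulus: FP-Rh activity-based probe, 375 nM before mixing.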
Hsp70 activator = switches on Hsp70 transcription. HeLa Hsp70 promoter luciferase reporter, luminescence; scaled: vehicle 0, proteasome-inhibitor control 100%. activation, % at 10 µM. hit rate 0.04% among 200,000;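 active means activation above the mean across all tested compounds plus 3 SD, cutoff set per campaign, cut at about 5.5% in these data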;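 further: 100% = MG132 at 30 µM as the positive control and 0% = DMSO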
PP5 primary = blocks human protein phosphatase 5 activity; P53041; purified PP5c, OMFP substrate fluorescence; inhibition, % at 6.7 µM; hit rate 0.18% among 320,000; AID 1987;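 active means inhibition above the campaign's mean inhibition across all tested compounds plus 3 SD, cut at about 9.5% in these data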;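 further: 0% = DMSO only and 100% = 100 µM cantharidin control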
Target sequence (P53041 whole entry, looked up): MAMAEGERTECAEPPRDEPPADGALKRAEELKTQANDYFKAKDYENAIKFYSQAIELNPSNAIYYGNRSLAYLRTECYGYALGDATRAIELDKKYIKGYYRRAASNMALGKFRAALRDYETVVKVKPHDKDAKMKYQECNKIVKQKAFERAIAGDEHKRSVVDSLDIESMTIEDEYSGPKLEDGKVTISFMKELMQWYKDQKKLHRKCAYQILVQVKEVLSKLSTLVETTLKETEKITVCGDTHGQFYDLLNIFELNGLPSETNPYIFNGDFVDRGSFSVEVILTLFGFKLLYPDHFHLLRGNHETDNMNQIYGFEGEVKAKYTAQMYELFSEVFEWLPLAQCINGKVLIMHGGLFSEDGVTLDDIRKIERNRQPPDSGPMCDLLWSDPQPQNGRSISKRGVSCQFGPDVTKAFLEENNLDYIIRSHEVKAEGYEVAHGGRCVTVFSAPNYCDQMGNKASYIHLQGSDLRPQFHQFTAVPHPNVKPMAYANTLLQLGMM
PP1 counter = blocks human PP1-alpha phosphatase, a PP5 counter-screen | P62136 | purified PP1alpha, OMFP fluorescence | inhibition, % at 6.7 µM | hit rate 0.9% among 320,000;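 active means inhibition above the mean inhibition of all tested compounds plus 3 SD, computed separately for each screening campaign, cut at about 15% in these data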
PKD1 inh = inhibitors of human PKD1 kinase | PKD1 kinase fluorescence polarization assay | inhibition, % (no concentration beside the values) | hit rate 0.056% among 200,000; in the data active means inhibition above about 50%
PP1 confirm = human PP1 phosphatase inhibition, confirmation; shares compounds with PP1 counter; purified PP1alpha, OMFP substrate fluorescence; inhibition, % at 6.7 µM; hit rate 52% among 1,900; AID 2358;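 active means mean PP1 inhibition above a set limit taken from the earlier primary screen, cut at about 15% in these data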
PP5 counter = counter-screen for PP1 inhibitors: human PP5 phosphatase inhibition | shares compounds with PP1 counter | purified PP5c, OMFP fluorescence | hit rate 4% among 1,900 | AID 2360 | inhibition, % at 6.7 µM;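 active means mean PP5 inhibition over triplicate wells above about 9.5% taken from the earlier PP1 screen, limit read from the data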
* marks the source's active call; other numbers are inactive results. A selection: hits, their analogues and other compounds. The true share with any hit is near 1.5%.

For Cc1cc(C(=O)COc2cccnc2[N+](=O)[O-])c(C)n1Cc1cccs1 the results were p97 inhibitor 4, RBBP9 inhibitor -8, Hsp70 activator 0, PP5 primary 9.9*, PP1 counter 18*, PKD1 inh 3, PP1 confirm 2 and PP5 counter 1.
For Cc1cc(/C=N/NC(N)=S)c(C)n1-c1ccc(Cl)cc1 the results were p97 inhibitor 4, RBBP9 inhibitor -6, Hsp70 activator 0, PP5 primary 0, PP1 counter 0 and PKD1 inh -6.
`C#CCOCCOCCOCCNc1nc(N2CCOCC2)nc(N2CCN(C(=O)[C@H](Cc3cc4ccccc4[nH]3)n3cc([C@@H](N)Cc4ccc(O)cc4)nn3)CC2)n1` gave p97 inhibitor 6, RBBP9 inhibitor 3, Hsp70 activator 0, PP5 primary 0, PP1 counter -2 and PKD1 inh 4.
`CCSc1ccc(-c2nn(-c3ccccc3)cc2/C=C(/C#N)C(=O)NCCCOC)cc1` gave p97 inhibitor 3, RBBP9 inhibitor 3, Hsp70 activator 0, PP5 primary 0, PP1 counter -2 and PKD1 inh -14.
CCOC(=O)c1cc(-c2ccccc2)nc2c1c(C)nn2-c1ccccn1 was read as p97 inhibitor -7, RBBP9 inhibitor -7, Hsp70 activator 0, PP5 primary 1, PP1 counter 31*, PKD1 inh -9, PP1 confirm 32* and PP5 counter -3.
`O=C(O)C(Cc1ccccc1)N1C(=O)/C(=C/c2cccc3ccccc23)SC1=S` (stereo unspecified) gave p97 inhibitor -4, RBBP9 inhibitor -11, Hsp70 activator 0, PP5 primary 3, PP1 counter 20*, PKD1 inh -4, PP1 confirm 32* and PP5 counter 1.
Screening CCCCc1nnc(NC(=O)CCS(=O)(=O)c2ccc(Cl)cc2)s1 returned PP5 primary -1 and PP1 counter 0.
CCOC(=O)C1CC2CC(C1)CN(C(=O)C1CCCCC1)C2 (stereo unspecified) was read as p97 inhibitor -8, RBBP9 inhibitor -7, Hsp70 activator 0, PP5 primary -1, PP1 counter 7 and PKD1 inh -3.
Screening COc1ccc(OCC(=O)Nc2cc(NC(=O)COc3ccc(OC)cc3)cc(C(=O)O)c2)cc1 returned PP5 primary 1 and PP1 counter 3.
`O=C(Nc1cc(S(=O)(=O)N2CCCCC2)ccc1Cl)c1ccccc1NS(=O)(=O)c1ccc(F)cc1` gave p97 inhibitor -11, RBBP9 inhibitor -14, Hsp70 activator 0, PP5 primary 7, PP1 counter 20*, PKD1 inh 21, PP1 confirm 14 and PP5 counter 8.
CCCOc1ccc(C(C)=O)cc1CSc1nc(O)cc(=O)[nH]1 was read as p97 inhibitor -1, RBBP9 inhibitor -2, Hsp70 activator 0, PP5 primary -1, PP1 counter 19*, PKD1 inh 1, PP1 confirm 3 and PP5 counter -1.
Oc1c(C(c2ccccn2)N2CCC(Cc3ccccc3)CC2)cc(Cl)c2cccnc12 (stereo unspecified) was read as p97 inhibitor 11, RBBP9 inhibitor 5, Hsp70 activator 0, PP5 primary 5, PP1 counter 73*, PKD1 inh -6, PP1 confirm 20* and PP5 counter 2.
Screening O=C(CN1C(=O)COc2ccc(Cl)cc21)N1CCc2ccccc21 returned p97 inhibitor -1, RBBP9 inhibitor -11, Hsp70 activator 0, PP5 primary 1, PP1 counter 18*, PKD1 inh -9, PP1 confirm 11 and PP5 counter -4.
CC1CC2(CCCCC2)N2C(=O)C(=O)c3cccc1c32 (stereo unspecified) was read as p97 inhibitor 3, RBBP9 inhibitor -7, Hsp70 activator 0, PP5 primary 2, PP1 counter 14 and PKD1 inh 1.
Screening O=C1NC(=O)/C(=C\c2ccccc2OCc2ccc([N+](=O)[O-])cc2)N1 returned p97 inhibitor 7, RBBP9 inhibitor -5, Hsp70 activator 0, PP5 primary 2, PP1 counter 11 and PKD1 inh -6.
Screening C=CCOC(=O)C1=C(C)NC(SCC(=O)Nc2ccc(C)c(Cl)c2)=C(C#N)C1c1ccco1 (stereo unspecified) returned p97 inhibitor -6, RBBP9 inhibitor -5, Hsp70 activator -1, PP5 primary 1, PP1 counter 19*, PKD1 inh 2, PP1 confirm 7 and PP5 counter 2.
CCOC(=O)c1ccc(NS(=O)(=O)c2ccc(Cl)nc2)cc1 was read as p97 inhibitor 1, RBBP9 inhibitor -1, Hsp70 activator 0, PP5 primary -3, PP1 counter -54, PKD1 inh 8, PP1 confirm 2 and PP5 counter 2.
Screening COC(=O)C(CC(=O)O)NCc1ccco1 (stereo unspecified) returned p97 inhibitor 8, RBBP9 inhibitor 0, PP5 primary 0 and PP1 counter -2.
COc1ccc2c(c1)cc(C(=O)N/N=C/c1c(O)c(C(=O)O)cc3ccccc13)n2C was read as PP5 primary 4, PP1 counter 35*, PP1 confirm 30* and PP5 counter 1.
Screening S=C(Nc1ccc2c(c1)OCO2)N1CCN(Cc2ccco2)CC1 returned p97 inhibitor 1, RBBP9 inhibitor -1, Hsp70 activator 1, PP5 primary -1, PP1 counter 0 and PKD1 inh -5.
`Cc1cccnc1NC(=O)C1CC(=O)N(c2ccc3c(c2)OCCO3)C1` (stereo unspecified) gave PP5 primary 0 and PP1 counter -1.
CCOc1ccc(-c2cc(C(=O)NCCCn3ccnc3)c3cc(Br)ccc3n2)cc1 was read as PP5 primary 4, PP1 counter 21*, PP1 confirm 6 and PP5 counter 1.
`CNC(=O)c1[nH]cnc1C(=O)N[C@@H](CCCCNC(=O)OC(C)(C)C)C(=O)OC(C)(C)C` gave p97 inhibitor -2, RBBP9 inhibitor -4, Hsp70 activator 0, PP5 primary 1, PP1 counter 8 and PKD1 inh 4.
Screening C#CCOCCOCCOCCNc1nc(N2CCN(C(=O)CCCCCCCCCCNC(=O)Cn3cc(CCCCCN)nn3)CC2)nc(N2CCN(C(=O)CCCCCCCCCCNC(=O)Cn3cc(CCCCCN)nn3)CC2)n1 returned PP5 primary 0, PP1 counter 33*, PP1 confirm 9 and PP5 counter -6.
Nc1cc(=O)[nH]c(SCC(=O)Nc2ccc([N+](=O)[O-])cc2)n1 was read as p97 inhibitor 13, RBBP9 inhibitor -13, PP5 primary 1 and PP1 counter -3.
Screening Cc1ccc(C)c(CN2C(=O)C3CCCN3c3ccc(S(=O)(=O)N4CCOCC4)cc32)c1 (stereo unspecified) returned p97 inhibitor 4, RBBP9 inhibitor -2, Hsp70 activator 0, PP5 primary 3, PP1 counter 22*, PKD1 inh -9, PP1 confirm 22* and PP5 counter 0.
Screening CCCOc1ccc(C(C)=O)cc1CSCCC#N returned p97 inhibitor -4, RBBP9 inhibitor 7, Hsp70 activator 0, PP5 primary 1, PP1 counter 1 and PKD1 inh -4.
